In article PMC7897483 (Nucleic Acids Research, 2021):

Assays:
[1] = target: hnRNP A18 RNA Recognition Motif (RRM) (Homo sapiens, UniProt Q14011); assay: NMR 1H,15N-HSQC chemical shift perturbation; assay type: binding; details: 15N-labeled hnRNP A18 RRM
Summary of the method: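 Construct: human hnRNP A18 RRM (residues 1–92), expressed in E. coli BL21(DE3) as a His6-GB1 fusion in M9 medium with 15N-ammonium chloride, induced with 1 mM IPTG for 16 h at 18°C. Purified by denaturing Ni affinity with on-column refolding, then TEV cleavage.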

[2] = test system: colorectal carcinoma RKO cells; assay: Cell viability; assay type: cell-based, human; details: 24 h, increasing concentrations
Summary of the method: (§1)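 Cells plated at 10 000 per well and exposed to increasing concentrations of test compound for 24 h. HMEC were cultured per supplier guidance. Viability was read with the ApoTox-Glo viability reagent by fluorescence at 400 nm Ex/505 nm Em. Three replicates; error bars are standard deviation.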

[3] = test system: Glioblastoma D54 cells; assay: Cell viability; assay type: cell-based, human; details: D54, 24 h, increasing concentrations
Summary of the method: as §1

[4] = Parallel Artificial Membrane Permeability Assay; assay type: in vitro ADME; details: pH 5.0 and 6.8, room temperature, ∼4 h; data not shown
Summary of the method: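 Test compounds were made up as 10 mM DMSO stocks and filtered (0.2 μm). The assay used stirred PAMPA plates with GIT-0 lipid and an acceptor sink buffer. After permeation, UV spectra from 245 to 498 nm gave relative compound concentrations in the donor and acceptor compartments, from which effective permeability was derived.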

[5] = target: T1, hnRNP A18 (Homo sapiens, UniProt Q14011); assay: Cellular thermal shift assay; assay type: cell-based; details: read-out: EC50, hnRNP A18 protection from melting; LOX-IM-VI cells over expressing GFP-hnRNP A18; 3 h; 57°C
T1 sequence (Q14011 1-172): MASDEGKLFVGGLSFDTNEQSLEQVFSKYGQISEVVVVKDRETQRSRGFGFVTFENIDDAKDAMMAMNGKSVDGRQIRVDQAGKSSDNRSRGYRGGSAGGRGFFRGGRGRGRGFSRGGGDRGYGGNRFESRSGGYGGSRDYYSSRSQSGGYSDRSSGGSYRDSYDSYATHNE

[6] = test system: pancreatic cancer MiaPaca cells; assay: Cell viability; assay type: cell-based, human; details: 24 h, increasing concentrations
Summary of the method: as §1

[7] = test system: normal human mammary epithelial HMEC cells; assay: Cell viability; assay type: cell-based; details: 24 h
Summary of the method: as §1

[8] = target: T2, His-hnRNP A18 (Homo sapiens, UniProt Q14011); assay: RNA band shift; assay type: binding; details: biotinylated hnRNP A18 RNA consensus motif 1
T2 sequence (Q14011 1-172): T1 sequence (Q14011 1-172)
Summary of the method: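 Recombinant full-length human His-hnRNP A18 was expressed in bacteria grown at 30°C. Protein (1 μg) was preincubated 10 min with or without increasing concentrations of test compound. Biotinylated hnRNP A18 motif 1 RNA (51 nt) was then added for 10 min at room temperature. Complexes were resolved on native polyacrylamide gels, transferred to nylon and detected by chemiluminescence with streptavidin-HRP.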

[9] = target: T3, GST-hnRNP A18 (UniProt Q14011 1-172); assay: fluorescence anisotropy
T3 sequence: T1 sequence (Q14011 1-172)

[10] = target: T4, His-hnRNP A18 (human, UniProt Q14011 1-172); assay: EMSA
T4 sequence: T1 sequence (Q14011 1-172)

Cc1sc(NC(=O)c2ccccc2)nc1OC(=O)c1ccccc1 [VITAS STK508411]
chemical shift perturbations of hnRNP A18 RRM (qualitative) [1]: Chemical shift perturbations were observed
cell viability (relative efficacy) [2]: least effective
cell viability (relative efficacy) [3]: least effective
effective permeability (Pe) [4]: > 2e-05 cm/s
EC50 [5]: 23.8 µM
cell viability (relative efficacy) [6]: least effective
toxicity to normal cells [7]: 20–40%
hnRNP A18 RNA binding activity / specificity by RNA band shift [8]: specifically bound hnRNP A18

B1: hnRNP A18 motif 1 Fl (ssRNA)
RNA: GCAGAUCCAGGGUGGGAUUUUCUUGAGGAAGUUACAAAUAAGCUUGUUACA
binding result [9]: binds

B2: hnRNP A18 motif 1 Biotin (ssRNA)
RNA: B1 RNA
binding result [10]: binds
